Experimental data published in ChEMBL document CHEMBL4725333, “Carbazole-based fluorescent probes for G-quadruplex DNA targeting with superior selectivity and low cytotoxicity” (Bioorg Med Chem, 2020).
Activity calls are given as the source filed them. The rule behind the calls is not given here.

Experiments:
Quadruplex DNA [1] = experiment: Binding affinity to human c-myc G-quadruplex DNA with 13-aminopurine substitution assessed as fluorescence intensity; assay type: nucleic-acid assay
In short: (§1)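 2-aminopurine-labelled c-myc G-quadruplex DNA held at 2 µM in 10 mM Tris-HCl, pH 7.4, 60 mM KCl. Probe or hemin added gradually, and 2-Ap fluorescence intensity monitored.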

[2] = Cytotoxicity against human HCCC9810 cells assessed as reduction in cell viability incubated for 72 hr by CCK8 assay; assay type: cell-based; details: HCCC9810, 72 h
In short: (§2)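 HCCC-9810, RBE and 293T cells exposed to probe at 0–100 µM for 72 h. Viable cells quantified by CCK-8 assay.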

Quadruplex DNA [3] = experiment: Effect on topology of human c-myc G-quadruplex DNA assessed as change in conformation at 265 nm by circular dichroism spectroscopy
Quadruplex DNA [4] = experiment: Binding affinity to human c-myc G-quadruplex DNA with 22-aminopurine substitution assessed as fluorescence intensity in presence of hemin; assay type: nucleic-acid assay; in short: as §1
Quadruplex DNA [5] = experiment: Binding affinity to human c-myc G-quadruplex DNA in Tris Hcl buffer assessed as fluorescence lifetime of compound at 400 nm at pH 7.4 by fluorescence emission analysis (Rvb (absence of c-myc G-quadruplex DNA ) = 0.513 ns); assay type: nucleic-acid assay
Quadruplex DNA [6] = experiment: Competitive binding affinity to human c-myc G-quadruplex DNA assessed as increase in fluorescence in presence of ssDNA and dsDNA at 1 uM by fluorescence titration analysis; assay type: nucleic-acid assay
In short: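 Competition titration: probe at 1 µM with 20 µM ds26 duplex DNA, then stepwise addition of c-myc G-quadruplex DNA, in 10 mM Tris-HCl, 60 mM KCl, pH 7.4. Read-out was fluorescence emission.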

Quadruplex DNA [7] = experiment: Binding affinity to human c-myc G-quadruplex DNA with 4-aminopurine substitution assessed as fluorescence intensity in presence of hemin; assay type: nucleic-acid assay; in short: as §1
Quadruplex DNA [8] = experiment: Binding affinity to human c-myc G-quadruplex DNA with 4-aminopurine substitution assessed as fluorescence intensity; assay type: nucleic-acid assay; in short: as §1
Quadruplex DNA [9] = experiment: Inhibition of hemin binding to human c-myc G4 quadruplex DNA by measuring peroxidase activity within 30 at 415 nm by G4/hemin peroxidase inhibition assay; assay type: nucleic-acid assay
In short: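 G4/hemin peroxidase assay in 10 mM Tris-HCl, 60 mM KCl, pH 7.4, with c-myc 0.4 µM, hemin 0.8 µM, ABTS²⁻ 0.18 mM and H₂O₂ 0.06 mM, across varied probe concentrations. Oxidized ABTS product followed by absorbance at 415 nm over 30 min.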

Quadruplex DNA [10] = experiment: Binding affinity to human c-myc G-quadruplex DNA with TTG AGGG TAAGGGT AGGGT GGGT AAA flanking loops assessed as relative fluorescence intensity at 1 uM measured at pH 7.4 by fluorescent titration; assay type: nucleic-acid assay
[11] = Cytotoxicity against human RBE cells assessed as reduction in cell viability incubated for 72 hr by CCK8 assay; assay type: cell-based; in short: as §2
Quadruplex DNA [12] = experiment: Induction of stabilization of human c-myc G-quadruplex assessed inhibition of Taq polymerase mediated DNA polymerization at high concentration upto 20 uM by PCR-stop assay; assay type: nucleic-acid assay; details: dose microM <=20
In short: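 PCR-stop assay. Probe (0–20 µM) was added to 1x PCR buffer containing 10 pmol c-myc template, 10 pmol c-myc rev primer, 0.2 mM dNTPs and 1.5 units Taq polymerase. Products were resolved on 15% non-denaturing polyacrylamide gels in 1× TBE. A mutant c-myc oligomer unable to fold served as control.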

Quadruplex DNA [13] = experiment: Binding affinity to human c-myc G-quadruplex DNA assessed as increase in fluorescence in presence of BSA/HSA at 1 uM by fluorescence titration analysis; assay type: nucleic-acid assay
In short: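 Probe fluorescence followed with increasing BSA or HSA as interfering proteins, in the same Tris-HCl/KCl pH 7.4 titration system.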

Quadruplex DNA [14] = experiment: Binding affinity to human c-myc G-quadruplex DNA with 13-aminopurine substitution assessed as fluorescence intensity in presence of hemin; assay type: nucleic-acid assay; in short: as §1
Quadruplex DNA [15] = experiment: Binding affinity to human c-myc G-quadruplex DNA with TTG AGGG TGGGT AGGGT GGGT AAATA flanking loops assessed as relative fluorescence intensity at 1 uM measured at pH 7.4 by fluorescent titration; assay type: nucleic-acid assay
Quadruplex DNA [16] = experiment: Binding affinity to human c-myc G-quadruplex DNA with TTGA GGG T GGG TA GGG T GGG TAAA flanking loops assessed as relative fluorescence intensity at 1 uM measured at pH 7.4 by fluorescent titration; assay type: nucleic-acid assay
Quadruplex DNA [17] = experiment: Binding affinity to G-quadruplex DNA in human HCCC9810 cells increase in fluorescence intensity in cytoplasm at 20 uM by confocal fluorescence microscopy; assay type: cell-based
In short: (§3)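 Live HCCC-9810 cells stained 0.5 h with probe at 20 µM together with DAPI (5 mg/mL) as nuclear counterstain. Imaged by confocal fluorescence microscopy. Intracellular location is assigned from co-staining with DAPI, and uptake is judged from fluorescence intensity within the cells.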

Quadruplex DNA [18] = experiment: Binding affinity to human c-myc G-quadruplex DNA with TTG AGGG TGGGT AGGGT ATGGGT AAA flanking loops assessed as relative fluorescence intensity at 1 uM measured at pH 7.4 by fluorescent titration; assay type: nucleic-acid assay
Quadruplex DNA [19] = experiment: Binding affinity to human c-myc G-quadruplex DNA with TTG AGGG TGGGT AATGGGT GGGT AAA flanking loops assessed as relative fluorescence intensity at 1 uM measured at pH 7.4 by fluorescent titration; assay type: nucleic-acid assay
Quadruplex DNA [20] = experiment: Binding affinity to human c-myc G-quadruplex DNA with 22-aminopurine substitution assessed as fluorescence intensity; assay type: nucleic-acid assay; in short: as §1
Quadruplex DNA [21] = experiment: Binding affinity to human c-myc G-quadruplex DNA with TTG AGGG TGGGT AGGGT GGGT flanking loops assessed as relative fluorescence intensity at 1 uM measured at pH 7.4 by fluorescent titration; assay type: nucleic-acid assay
Quadruplex DNA [22] = experiment: Binding affinity to human c-myc G-quadruplex DNA uM by circular dichroism spectroscopy; assay type: nucleic-acid assay
In short: (§4)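 CD titration of c-myc G-quadruplex DNA (5 µM) with 0–2 equivalents of probe, in 10 mM Tris-HCl, 60 mM KCl, pH 7.4.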

Quadruplex DNA [23] = experiment: Effect on topology of human c-myc G-quadruplex DNA assessed as change in conformation at 245 nm at DNA to compound ratio of 1:1 by circular dichroism spectroscopy; assay type: nucleic-acid assay; in short: as §4
Quadruplex DNA [24] = experiment: Binding affinity to human c-myc G-quadruplex DNA assessed as displacement of fluorescent labelled compound by measuring decrease in emission in presence of hemin by FID assay; assay type: nucleic-acid assay
Quadruplex DNA [25] = experiment: Binding affinity to human c-myc G-quadruplex DNA assessed as increase in fluorescence in presence of c-myc at 1 uM by fluorescence titration analysis; assay type: nucleic-acid assay
In short: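 Probe at 1 µM in 10 mM Tris-HCl, 60 mM KCl, pH 7.4, titrated stepwise with c-myc G-quadruplex DNA (0–3 µM). Emission monitored near 545–547 nm, and F/F₀ of integral fluorescence fitted to an independent-site model. Linear range 0–0.8 µM DNA; detection limit from LOD = 3σ/k.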

Quadruplex DNA [26] = experiment: Binding affinity to human c-myc G-quadruplex DNA in Tris Hcl buffer assessed as increase in fluorescence intensity at 545 nm at 0 to 0.8 uM measured at pH 7.4 by fluorescence emission analysis; details: dose microM 0-0.8
HEK-293T = experiment: Cytotoxicity against human 293T cells assessed as reduction in cell viability incubated for 72 hr by CCK8 assay; assay type: cell-based; in short: as §2
Quadruplex DNA [27] = experiment: Binding affinity to human c-myc G-quadruplex DNA with AGGG TGGGT AGGGT GGGT AAA flanking loops assessed as relative fluorescence intensity at 1 uM measured at pH 7.4 by fluorescent titration; assay type: nucleic-acid assay
Quadruplex DNA [28] = experiment: Binding affinity to human c-myc G-quadruplex DNA with TTG AATGGG TGGGT AGGGT GGGT AAA flanking loops assessed as relative fluorescence intensity at 1 uM measured at pH 7.4 by fluorescent titration; assay type: nucleic-acid assay
Quadruplex DNA [29] = experiment: Binding affinity to G-quadruplex DNA in human HCCC9810 cells increase in fluorescence intensity at 20 uM by confocal fluorescence microscopy; assay type: cell-based; in short: as §3

For `COCCOCCOCCn1c2ccccc2c2cc(/C=C/c3cccc[n+]3C)ccc21.[I-]`, the Activity (Quadruplex DNA [1]) was “Active”, the IC50 [2] was greater than 40 µM and the Activity (Quadruplex DNA [3]) was “inactive”. For the same molecule, the Activity (Quadruplex DNA [4]) was “inactive”, the Time (Quadruplex DNA [5]) was 3.87 nanoseconds and the Activity (Quadruplex DNA [6]) was “Active”. For the same molecule, the Activity (Quadruplex DNA [7]) was “inactive”, the Activity (Quadruplex DNA [8]) was “Active” and the Activity (Quadruplex DNA [9]) was “inactive”. The Flu intensity (Quadruplex DNA [10]) was 910, the IC50 [11] was greater than 40 µM and the Activity (Quadruplex DNA [12]) was “Active”. The Activity (Quadruplex DNA [13]) was “Active”, the Activity (Quadruplex DNA [14]) was “inactive” and the Flu intensity (Quadruplex DNA [15]) was 852. For the same molecule, the Flu intensity (Quadruplex DNA [16]) was 695, the Activity (Quadruplex DNA [17]) was “Active” and the Flu intensity (Quadruplex DNA [18]) was 570. For the same molecule, the Flu intensity (Quadruplex DNA [19]) was 632, the Activity (Quadruplex DNA [20]) was “Active” and the Flu intensity (Quadruplex DNA [21]) was 861. For the same molecule, the Activity (Quadruplex DNA [22]) was “Active”, the Activity (Quadruplex DNA [23]) was “inactive” and the Activity (Quadruplex DNA [24]) was “inactive”. The Activity (Quadruplex DNA [25]) was “Active”, the Activity (Quadruplex DNA [26]) was “Active” and the IC50 (HEK-293T) was 40 µM. The Flu intensity (Quadruplex DNA [27]) was 846, the Flu intensity (Quadruplex DNA [28]) was 702 and the Activity (Quadruplex DNA [29]) was “Active”.
